High-throughput results deposited in PubChem BioAssay by The Scripps Research Institute Molecular Screening Center.
This is a sample that favours compounds with a hit; in the whole collection about 1.5% have one here.
OXTR ag: activates the human oxytocin receptor; actives 0.32% (n = 320,000); activation, % at 3 µM; AID 2435; P30559; CHO-OTR cells, Fluo-8 calcium fluorescence; normalized: DMSO 0%, oxytocin 100%;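 active means activation above the mean of all tested compounds plus 3 SD, cutoff set per screening run, cut at about 20% in these data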;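 further: peak over basal fluorescence ratio from a 100 s FLIPR kinetic read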
Target sequence (P30559 whole entry, looked up): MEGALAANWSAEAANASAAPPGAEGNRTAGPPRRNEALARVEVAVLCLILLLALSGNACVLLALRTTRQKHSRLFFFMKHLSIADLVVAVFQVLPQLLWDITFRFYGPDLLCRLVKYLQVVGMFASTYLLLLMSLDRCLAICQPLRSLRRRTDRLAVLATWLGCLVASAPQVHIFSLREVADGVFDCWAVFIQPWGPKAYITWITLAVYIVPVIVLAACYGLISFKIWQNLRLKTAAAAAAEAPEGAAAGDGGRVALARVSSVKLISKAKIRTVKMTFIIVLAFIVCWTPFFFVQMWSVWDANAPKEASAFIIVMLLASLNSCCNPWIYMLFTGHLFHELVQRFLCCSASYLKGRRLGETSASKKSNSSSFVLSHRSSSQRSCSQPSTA
OXTR potentiator: human OXTR potentiation. CHO-OTR cells, Fluo-8 calcium fluorescence, potentiator mode; 0% = oxytocin EC15, 100% = EC100. actives 0.061% (n = 320,000). P30559. activation, % at 3 µM;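 active means activation above that plate's cutoff, the mean activation of tested compounds plus 3 SD, cut at about 6.6% in these data, passing the limit was not always enough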;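 further: 100% uses oxytocin at 75 nM as the full agonist control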
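test system = CHO-OTR cells, human receptor | compound = single-point 3.0 µM | schedule = 6 min compound pre-incubation at room temperature, 100 s kinetic read | signal = Fluo-8 no-wash calcium dye fluorescence, excitation 470-495 nm, emission 515-575 nm | repeats = single well per compound, singlicate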
V1R ag counter: activates human V1a receptor in oxytocin agonist counter-screen | CHO-V1R cells, Fluo-8 calcium fluorescence, agonist mode; 0% DMSO, 100% 3 nM vasopressin | actives 0.25% (n = 320,000) | AID 2797 | activation, % at 3 µM;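 active means activation above the mean activation of all tested compounds plus 3 SD, per screening run, cut at about 20% in these data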;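 further: signal is peak over basal fluorescence ratio across a 100 second FLIPR read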
CHRM4 agonist: agonists of human muscarinic M4 receptor (CHRM4). P08173. CHO-K1 hM4/Gqi5, Fluo-8 calcium fluorescence; vehicle 0%, full acetylcholine response 100%. activation, % at 3 µM. actives 0.14% (n = 360,000);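 active means activation above the run mean over all test wells plus 3 SD, cut at about 32% in these data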;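 further: peak over basal fluorescence ratio per well then scaled between controls; 0% = DMSO wells and 100% = acetylcholine at EC100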
CHRM4 antagonist: CHRM4 antagonism in calcium assay | P08173 | CHO-hM4 cells, ACh EC80, Fluo-8 calcium fluorescence | inhibition, % at 3 µM | actives 0.73% (n = 360,000);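 active means inhibition above its plate's cutoff, the mean inhibition of sample wells plus 3 SD, cut at about 27% in these data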;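 further: 0% = acetylcholine EC80 with DMSO and 100% = DMSO without agonist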
M4 PAM: potentiates acetylcholine response at human M4 receptor; AID 624126; activation, % at 3 µM; actives 0.4% (n = 360,000); P08173; CHO-K1 hM4/Gqi5, Fluo-8 calcium fluorescence, ACh EC20; 0% = ACh EC20, 100% = maximal ACh;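 active means activation above its plate's cutoff, the mean activation of sample wells plus 3 SD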
The depositor's hits bear a star; . = not tested or not shown.

SMILES	OXTR ag	OXTR potentiator	V1R ag counter	CHRM4 agonist	CHRM4 antagonist	M4 PAM
Cn1cc([C@@H]2C[C@H]3CN(Cc4cccc(Cl)c4)C(=O)[C@]34CCCN24)c2ccccc21	0.6	-5.9	1.3	2.6	29.8*	-11.7
CC(C)(C)C(=O)NC(=S)NNC(=O)c1ccc(Cl)cc1Cl	98.1*	-26.2	121.9*	139.4*	44.4*	-43.9
CN(C)c1cc[n+](CC[n+]2ccc(N(C)C)cc2)cc1	0.2	7.1	0.5	2.0	1.6	0.2
O=C(CSc1ccccc1)N1CCN(S(=O)(=O)c2ccccc2)CC1	0.1	-6.9	1.3	3.9	-2.5	3.9
Cc1c2ccccc2nc2c(F)c(NCCO)c(F)c(F)c12	2.4	-0.2	3.1	1.9	2.8	9.5
Cc1cc(C)c(Nc2ncnc(N)n2)c(C)c1	1.2	3.0	0.9	-1.6	100.2*	-73.5
C=CCN1C=CC(=C/C=C(/C#N)C(=O)OCC)C=C1	29.1*	-8.4	21.0*	5.9	-7.3	3.2
COc1cc(/C=N/NC(=O)c2ccccc2NS(=O)(=O)c2cccs2)ccc1O	.	.	.	0.3	-26.7	8.1
O=C(CCSCc1ccccc1Cl)N1CCN(c2cccc(Cl)c2)CC1	0.5	-10.6	1.1	-0.2	-16.6	23.1*
CC(=O)C1=C(C)NC(SCC(=O)c2ccc(F)cc2)=C(C#N)C1c1ccco1 (stereo unspecified)	3.6	-7.8	1.9	11.6	-3.0	18.4*
COc1ccc(NC(=O)CC2C(=O)N(CCc3ccccc3)C(=S)N2Cc2cccnc2)cc1 (stereo unspecified)	7.3	-8.5	4.3	15.9	27.1*	-10.0
CCOc1ccc(NS(=O)(=O)c2ccc(NC(=S)NC(=O)C(C)C)cc2)cc1	8.7	-16.6	8.0	7.1	0.2	0.0
CCOc1ccc(NS(=O)(=O)c2ccc(NC(=S)NC(C)=O)cc2)cc1	29.1*	-13.6	26.6*	25.6	6.6	-6.2
O=C(c1cccs1)n1cc(C(=S)N2CCOCC2)c2ccccc21	-0.3	-3.0	0.0	0.7	7.4	-5.2
COc1ccccc1CN1C[C@@H]2C[C@@H](c3ccccc3OC)N3CCC[C@@]23C1=O	-0.5	-6.8	-1.1	0.1	30.3*	-23.7
COc1ccc(/C=C2\SC(=S)N(CCC(=O)N(CCO)Cc3ccccc3)C2=O)cc1OC	-1.2	-20.7	1.1	5.1	17.5	37.1*
CSc1ccccc1NC(=O)CCc1ccccc1	-2.1	-12.4	-0.6	0.3	-11.3	22.0*
O=C(O)C(Cc1c[nH]c2ccccc12)NS(=O)(=O)c1ccc2ccccc2c1 (stereo unspecified)	0.1	2.1	0.6	0.1	-16.0	20.4*
O=C(NCc1ccccc1Cl)C1CCCN(c2ncnc3c2nc2n3CCCCC2)C1 (stereo unspecified)	-2.5	-17.0	-1.5	2.0	2.0	-0.3
COc1cccc(C(=O)Nc2ccccc2)c1	-1.6	-3.8	-0.1	-0.3	0.8	4.1
CCOc1cccc(NC(=O)C2CC(=O)N(c3ccc(F)cc3)C2)c1 (stereo unspecified)	0.4	-6.2	2.4	0.5	2.4	-0.8
O=S(=O)(Nc1nc2ccccc2nc1NCCO)c1cccc(Cl)c1	-0.6	-14.6	1.3	-1.5	28.7*	-14.3
Cc1ccc(CN2CCNC2=O)cc1	-0.7	-7.6	0.0	1.1	-9.3	34.0*
Cc1ccc(CNC(=O)[C@H]2O[C@@H](n3ccc(N)nc3=O)[C@H](O)[C@@H]2O)o1	.	.	.	1.9	-16.8	20.4*
Cc1c(C=O)c2ccccn2c1C(=O)c1ccccc1Cl	-0.9	-0.2	-0.4	0.4	55.1*	-17.4
SMILES	OXTR ag	OXTR potentiator	V1R ag counter	CHRM4 agonist	CHRM4 antagonist	M4 PAM
Cc1ccc(OCCSc2nc3ccccc3n2CCC(=O)O)cc1	0.4	-2.6	1.8	0.6	-3.7	-2.5
O=C1NCCN1CCNS(=O)(=O)c1ccc(F)c(Cl)c1	0.2	-7.0	-0.6	1.4	6.7	-3.7
COc1cc([C@@H]2c3cc4c(cc3[C@H](O)[C@H]3COC(=O)[C@H]23)OCO4)cc(OC)c1OC	1.0	-6.7	-0.1	1.6	55.4*	-16.4
CCN(CC)C(=O)CSc1nc2cccnc2n1-c1ccccc1OC	-2.0	-6.1	0.3	0.4	1.3	-2.0
COc1ccc(NC(=O)C(C)Oc2ccc(/C(C)=N\O)cc2)cc1 (stereo unspecified)	39.5*	-22.9	33.0*	8.9	-12.8	-1.0
OC(C#Cc1ccccc1)(c1ccccc1)c1ccccc1	.	.	.	-1.0	7.9	-6.2
Cc1ccc(C(=O)CN(CCCC(N)=O)C(=O)c2ccncc2)cc1	-0.4	3.8	0.9	2.4	-4.6	0.1
COc1ccc(CCNC(=O)COC(=O)Cn2cnc3c2c(=O)n(C)c(=O)n3C)cc1	0.1	-9.5	-0.7	0.7	4.5	-3.4
Cc1ccccc1S(=O)(=O)Cc1ccc(C(=O)NCCCN2CCCC(C)C2)o1 (stereo unspecified)	0.2	-7.0	0.2	0.4	-3.0	-1.3
COc1ccc(NC(=O)COC(=O)C2COc3ccccc3O2)cc1OC (stereo unspecified)	.	.	.	0.8	-2.2	0.4
COc1ccccc1CC(=O)Nc1nc(-c2ccc(F)c(F)c2)cs1	0.0	-9.0	2.9	6.6	-11.6	-7.6
Cc1cc(=O)[nH]c(SCC(=O)c2ccccc2)c1C#N	0.6	-6.3	3.3	2.1	-10.6	34.3*
Cc1ccc(-c2nc3c(Cl)cc(Cl)cc3c(=O)n2O)cc1	22.8*	-20.8	66.5*	-0.1	-0.6	2.9
Cc1c(NC(=O)c2ccc(F)c(S(=O)(=O)N3CCOCC3)c2)c(=O)n(-c2ccccc2)n1C	0.3	-15.2	0.8	1.4	-16.2	11.8
CCCc1cc(=O)n2[nH]c(NCc3c(Cl)cccc3Cl)nc2n1	-0.3	-5.0	-0.9	-0.4	14.2	-0.8
O=C(O)c1ccc(Cn2cnc3c(=O)[nH]cnc32)cc1	.	.	.	0.2	-13.2	6.4
C[C@@H]1CN([C@H](C)CO)C(=O)CCCn2cc(nn2)CO[C@H]1CN(C)C(=O)Cc1ccccc1	.	.	.	0.3	-3.4	5.2
O=C(N/N=C/c1c(O)ccc2ccccc12)c1ccc(Br)o1	20.5*	-16.7	21.7*	4.2	0.8	-0.8
O=C(O)c1ccc(CNCc2cccc(Cl)c2Cl)cc1	0.1	-9.4	0.0	2.2	-5.1	27.6*
Cc1cccc(OCc2nc(-c3ccc(-n4cccc4)cc3)no2)c1	0.5	-2.5	0.4	0.9	-27.9	17.7*
